The values below come from ChEMBL document CHEMBL3612030 (Eur J Med Chem, 2015).

The structures appear in SMILES notation. Active and inactive are the calls of the source. The rule behind the calls is not given here.

As a reminder, the EC50 is the concentration needed to bring the measured effect to its halfway point. In general, IC50 refers to the point on the concentration scale where inhibition reaches its midpoint.

The first experiment deals with U-937. The experiment in a line: Cytotoxicity against human U937 cells assessed as reduction in viability incubated for 24 hrs by MTT assay. It counts as cell-based. The note with it: U-937, 24 h. The procedure, abridged:
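U937 cells grown in RPMI 1640 with 10% FBS, […] and penicillin/streptomycin at 37 °C under 5% CO2. Seeded at 1 × 10^6/mL and exposed to 3 concentrations for 24 h. MTT added at one-tenth culture volume for 4 h, then acidic isopropanol. Read at 570 nm minus 630-690 nm background. Untreated cells (RPMI + DMSO) = 100% viability. EC50 = concentration halving MTT reduction. 3–4 independent experiments, mean ± S.E.M.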
For orientation: Tetrazolium assays rely on reduction of a dye to a coloured formazan, in cell work by metabolically active cells.
Take `CC(=O)Oc1ccc(/C=C/C(=O)OCCCn2cc(CCOC(=O)/C=C/c3ccc(OC(C)=O)c(OC(C)=O)c3)nn2)cc1OC(C)=O`: the 50% effective concentration (EC50) came to 9.6 µM.

In the case of `CC(=O)Oc1ccc(/C=C/C(=O)OCCCCCCCCc2cn(CCCO)nn2)cc1OC(C)=O`, the half-maximal effective concentration (EC50) was 10.2 µM.

For the compound `CC(=O)Oc1ccc(/C=C/C(=O)OCCc2cn(CCCOC(=O)C3(C)CCc4c(C)c(OC(C)=O)c(C)c(C)c4O3)nn2)cc1OC(C)=O` (configuration not stated), the EC50 came out at 10.1 µM.

Take `O=C(/C=C/c1ccc(F)c(F)c1)OCCc1cn(CCCO)nn1`: the EC50 is 5.1 µM.

Take `O=C(O)/C=C/c1ccc(O)c(O)c1` [CAFFEIC ACID]: the EC50 was found to be 9.9 µM.

Turning to `C#CCCOC(=O)/C=C/c1ccc(OC(C)=O)c(OC(C)=O)c1`, the 50% effective concentration (EC50) was found to be 9.8 µM.

With `CC(=O)Oc1ccc(/C=C/C(=O)NCCc2cn(CCCO)nn2)cc1OC(C)=O`, the EC50 is 10.3 µM.

The target of the next experiment is T1, Polyunsaturated fatty acid 5-lipoxygenase (Homo sapiens) (UniProt P09917).
T1 sequence (whole entry): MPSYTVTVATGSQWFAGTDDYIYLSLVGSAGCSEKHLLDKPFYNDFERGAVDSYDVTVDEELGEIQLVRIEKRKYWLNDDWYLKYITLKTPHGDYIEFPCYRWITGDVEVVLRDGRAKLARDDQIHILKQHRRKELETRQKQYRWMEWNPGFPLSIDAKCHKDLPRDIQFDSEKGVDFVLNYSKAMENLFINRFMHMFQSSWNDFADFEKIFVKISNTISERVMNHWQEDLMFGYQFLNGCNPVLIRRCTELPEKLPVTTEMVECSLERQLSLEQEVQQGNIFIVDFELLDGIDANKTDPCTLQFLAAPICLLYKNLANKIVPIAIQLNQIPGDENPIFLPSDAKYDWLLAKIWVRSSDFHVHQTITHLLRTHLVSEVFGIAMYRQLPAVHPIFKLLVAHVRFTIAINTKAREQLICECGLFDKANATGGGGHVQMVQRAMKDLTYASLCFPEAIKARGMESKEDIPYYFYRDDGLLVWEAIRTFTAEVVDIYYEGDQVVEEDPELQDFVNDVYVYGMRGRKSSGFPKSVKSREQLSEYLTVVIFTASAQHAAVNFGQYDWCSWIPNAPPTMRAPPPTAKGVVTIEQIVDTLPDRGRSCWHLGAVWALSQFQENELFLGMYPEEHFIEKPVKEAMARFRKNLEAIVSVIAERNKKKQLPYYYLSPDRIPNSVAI
Put plainly: Inhibition of human 5-LOX expressed in Escherichia coli Bl21 (DE3) assessed as remaining enzyme activity by measuring LTB4 and 5-H(P)ETE) formation at 10 uM pre-incubated for 10 mins before arachidonic acid substrate addition by RP-HPLC method.
Conditions: not given
The procedure, abridged: (§1)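 Human 5-LO expressed from pT3-5LO in E. coli BL21(DE3) and semi-purified on ATP-agarose. Diluted in PBS with 1 mM EDTA and 1 mM ATP, pre-incubated with compound 10 min at 4 °C, then warmed 30 s at 37 °C. Reaction started with 2 mM CaCl2 plus 20 µM arachidonic acid, run 10 min at 37 °C and stopped with ice-cold methanol. All-trans LTB4 isomers and 5-H(P)ETE measured by RP-HPLC. 3–4 independent experiments.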
On to `C#CCCOC(=O)/C=C/c1ccc(F)c(F)c1`, for which the Activity stood at 52.6%.

With `CC(=O)Oc1ccc(/C=C/C(=O)O)cc1OC(C)=O`, the Activity was 90.3%.

For `O=C(/C=C/c1ccc(F)c(F)c1)OCCc1cn(CCCO)nn1`, the Activity turned out to be 90.3%.

For `CC(=O)Oc1ccc(/C=C/C(=O)NCCc2cn(CCCO)nn2)cc1OC(C)=O`, the Activity worked out at 53.6%.

The next experiment deals with T2, Polyunsaturated fatty acid 5-lipoxygenase (Homo sapiens, UniProt P09917).
T2 sequence (P09917 whole entry): T1 sequence (whole entry)
Put plainly: Inhibition of human 5-LOX expressed in Escherichia coli Bl21 (DE3) assessed as reduction in LTB4 and 5-H(P)ETE) formation pre-incubated for 10 mins before arachidonic acid substrate addition by RP-HPLC method.
Conditions: not given
Put shortly: as §1
For the compound `CC(=O)Oc1ccc(/C=C/C(=O)OCCCn2cc(CCOC(=O)/C=C/c3ccc(OC(C)=O)c(OC(C)=O)c3)nn2)cc1OC(C)=O`, the IC50 was more than 10 µM.

Regarding `C#CCCCCOC(=O)/C=C/c1ccc(OC(C)=O)c(OC(C)=O)c1`, the concentration for half-maximal inhibition (IC50) is more than 10 µM.

Turning to `C#CCCCCCCCCOC(=O)/C=C/c1ccc(OC(C)=O)c(OC(C)=O)c1`, the concentration for half-maximal inhibition (IC50) is more than 10 µM.

For `C#CCCNC(=O)/C=C/c1ccc(OC(C)=O)c(OC(C)=O)c1`, the IC50 was more than 10 µM.

For `CC(=O)Oc1ccc(/C=C/C(=O)OCCCCCCCCc2cn(CCCO)nn2)cc1OC(C)=O`, the IC50 stood at 3.2 µM.

With `CC(=O)Oc1ccc(/C=C/C(=O)OCCCCc2cn(CCCO)nn2)cc1OC(C)=O`, the concentration for half-maximal inhibition (IC50) came to 7.6 µM.

For `CC(=O)Oc1ccc(/C=C/C(=O)OCCc2cn(CCCOC(=O)C3(C)CCc4c(C)c(OC(C)=O)c(C)c(C)c4O3)nn2)cc1OC(C)=O` (configuration not stated), the IC50 is more than 10 µM.

For `C#CCCOC(=O)/C=C/c1ccc(F)c(F)c1`, the concentration for half-maximal inhibition (IC50) is more than 10 µM.

Consider `CC(=O)Oc1ccc(/C=C/C(=O)OCCCN=[N+]=[N-])cc1OC(C)=O`, for which the IC50 is more than 10 µM.

On to `CC(=O)Oc1ccc(/C=C/C(=O)O)cc1OC(C)=O`, for which the IC50 was more than 10 µM.

`O=C(/C=C/c1ccc(F)c(F)c1)OCCc1cn(CCCO)nn1`: the IC50 is more than 10 µM.

In the case of `CC(=O)Oc1ccc(/C=C/C(=O)OCCCn2cc(CCO)nn2)cc1OC(C)=O`, the 50% inhibitory concentration (IC50) was found to be 7.6 µM.

On to `CC(=O)Oc1c(C)c(C)c2c(c1C)CCC(C)(C(=O)OCCCN=[N+]=[N-])O2` (configuration not stated), for which the concentration for half-maximal inhibition (IC50) was more than 10 µM.

Turning to `C#CCCCCCOC(=O)/C=C/c1ccc(OC(C)=O)c(OC(C)=O)c1`, the concentration for half-maximal inhibition (IC50) was more than 10 µM.

For `C#CCCOC(=O)/C=C/c1ccc(OC(C)=O)c(OC(C)=O)c1`, the IC50 was more than 10 µM.

As to `CC(=O)Oc1ccc(/C=C/C(=O)NCCc2cn(CCCO)nn2)cc1OC(C)=O`, the IC50 was more than 10 µM.

For the next experiment, the target named is T1, Polyunsaturated fatty acid 5-lipoxygenase (Homo sapiens). Put plainly: Inhibition of human 5-LOX expressed in HEK293 cells co-expressing FLAP assessed as reduction in LTB4 and 5-H(P)ETE) formation at 1 uM pre-incubated for 10 mins before arachidonic acid substrate addition by RP-HPLC method. It counts as cell-based.
Conditions: not given
The procedure, abridged: (§2)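 Stably transfected HEK 293 cells expressing 5-LO alone or 5-LO plus FLAP, 1 × 10^6 cells in 1 mL PBS with 0.1% glucose and 1 mM CaCl2. Pre-incubated with compound 10 min at 37 °C, then stimulated with 2.5 µM A23187 plus 2 µM arachidonic acid for 10 min at 37 °C. Stopped with methanol; all-trans LTB4 isomers and 5-H(P)ETE extracted and measured by HPLC.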
With `CC(=O)Oc1ccc(/C=C/C(=O)OCCCn2cc(CCOC(=O)/C=C/c3ccc(OC(C)=O)c(OC(C)=O)c3)nn2)cc1OC(C)=O`, the inhibition entry is “Active”.

On to `CC(=O)Oc1ccc(/C=C/C(=O)OCCc2cn(CCCOC(=O)C3(C)CCc4c(C)c(OC(C)=O)c(C)c(C)c4O3)nn2)cc1OC(C)=O` (configuration not stated), for which the inhibition result is “Active”.

For a further experiment the target is unchanged. The experiment in a line: Inhibition of 5-LOX in human neutrophils assessed as remaining enzyme activity by measuring LTB4 and 5-H(P)ETE) formation at 10 uM pre-incubated for 15 mins before A23187 and arachidonic acid substrate addition by RP-HPLC method.
Conditions: not given
Put shortly: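 Freshly isolated neutrophils (1 × 10^7/mL) pre-incubated with compound for 15 min at 37 °C. Stimulated with 2.5 µM A23187 plus 20 µM arachidonic acid for 10 min at 37 °C, then stopped with methanol. LTB4, its all-trans isomers and 5-H(P)ETE extracted and quantified by HPLC; cysteinyl-LTs and LTB4 oxidation products not measured. Mean ± S.E.M. of 3–4 independent experiments.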
For the compound `C#CCCOC(=O)/C=C/c1ccc(F)c(F)c1`, the Activity was found to be 88.2%.

For the compound `CC(=O)Oc1ccc(/C=C/C(=O)O)cc1OC(C)=O`, the Activity was 84.7%.

Take `O=C(/C=C/c1ccc(F)c(F)c1)OCCc1cn(CCCO)nn1`: the Activity was found to be 101%.

With `CC(=O)Oc1ccc(/C=C/C(=O)NCCc2cn(CCCO)nn2)cc1OC(C)=O`, the Activity was 104%.

A further experiment deals with T2, Polyunsaturated fatty acid 5-lipoxygenase. Put plainly: Inhibition of 5-LOX in human neutrophils assessed as reduction in LTB4 and 5-H(P)ETE) formation pre-incubated for 15 mins before A23187 and arachidonic acid substrate addition by RP-HPLC method.
Conditions: not given
The procedure, abridged: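 Freshly isolated neutrophils (1 × 10^7/mL) pre-incubated with compound for 15 min at 37 °C. LTB4, its all-trans isomers and 5-H(P)ETE extracted and quantified by HPLC; cysteinyl-LTs and LTB4 oxidation products not measured. Mean ± S.E.M. of 3–4 independent experiments.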
Take `CC(=O)Oc1ccc(/C=C/C(=O)OCCCn2cc(CCOC(=O)/C=C/c3ccc(OC(C)=O)c(OC(C)=O)c3)nn2)cc1OC(C)=O`: the 50% inhibitory concentration (IC50) was determined as 0.6 µM.

Regarding `C#CCCCCOC(=O)/C=C/c1ccc(OC(C)=O)c(OC(C)=O)c1`, the concentration for half-maximal inhibition (IC50) worked out at 0.92 µM.

With `C#CCCCCCCCCOC(=O)/C=C/c1ccc(OC(C)=O)c(OC(C)=O)c1`, the concentration for half-maximal inhibition (IC50) turned out to be 0.18 µM.

On to `C#CCCNC(=O)/C=C/c1ccc(OC(C)=O)c(OC(C)=O)c1`, for which the IC50 turned out to be 8.23 µM.

Turning to `CC(=O)Oc1ccc(/C=C/C(=O)OCCCCCCCCc2cn(CCCO)nn2)cc1OC(C)=O`, the 50% inhibitory concentration (IC50) is 0.2 µM.

`CC(=O)Oc1ccc(/C=C/C(=O)OCCCCc2cn(CCCO)nn2)cc1OC(C)=O`: the half-inhibitory concentration (IC50) is 6.1 µM.

Regarding `CC(=O)Oc1ccc(/C=C/C(=O)OCCc2cn(CCCOC(=O)C3(C)CCc4c(C)c(OC(C)=O)c(C)c(C)c4O3)nn2)cc1OC(C)=O` (configuration not stated), the IC50 is 0.16 µM.

As for `C#CCCOC(=O)/C=C/c1ccc(F)c(F)c1`, the IC50 is more than 10 µM.

Turning to `CC(=O)Oc1ccc(/C=C/C(=O)OCCCN=[N+]=[N-])cc1OC(C)=O`, the concentration for half-maximal inhibition (IC50) came out at 1.3 µM.

For `CC(=O)Oc1ccc(/C=C/C(=O)O)cc1OC(C)=O`, the IC50 is more than 10 µM.

For the compound `O=C(/C=C/c1ccc(F)c(F)c1)OCCc1cn(CCCO)nn1`, the half-inhibitory concentration (IC50) was more than 10 µM.

As for `CC(=O)Oc1ccc(/C=C/C(=O)OCCCn2cc(CCO)nn2)cc1OC(C)=O`, the half-maximal inhibitory concentration (IC50) was more than 10 µM.

Take `CC(=O)Oc1c(C)c(C)c2c(c1C)CCC(C)(C(=O)OCCCN=[N+]=[N-])O2` (configuration not stated): the half-maximal inhibitory concentration (IC50) is 2.6 µM.

As to `C#CCCCCCOC(=O)/C=C/c1ccc(OC(C)=O)c(OC(C)=O)c1`, the IC50 came out at 0.47 µM.

`C#CCCOC(=O)/C=C/c1ccc(OC(C)=O)c(OC(C)=O)c1`: the concentration for half-maximal inhibition (IC50) worked out at 1.8 µM.

On to `CC(=O)Oc1ccc(/C=C/C(=O)NCCc2cn(CCCO)nn2)cc1OC(C)=O`, for which the concentration for half-maximal inhibition (IC50) was more than 10 µM.

Another experiment deals with T1, Polyunsaturated fatty acid 5-lipoxygenase (Homo sapiens). Put plainly: Inhibition of human 5-LOX expressed in HEK293 cells without FLAP expression assessed as reduction in LTB4 and 5-H(P)ETE) formation at 1 uM pre-incubated for 10 mins before arachidonic acid substrate addition by RP-HPLC method. The format is cell-based.
Conditions: not given
Put shortly: as §2
As for `CC(=O)Oc1ccc(/C=C/C(=O)OCCCn2cc(CCOC(=O)/C=C/c3ccc(OC(C)=O)c(OC(C)=O)c3)nn2)cc1OC(C)=O`, the inhibition entry is “Active”.

Turning to `CC(=O)Oc1ccc(/C=C/C(=O)OCCc2cn(CCCOC(=O)C3(C)CCc4c(C)c(OC(C)=O)c(C)c(C)c4O3)nn2)cc1OC(C)=O` (configuration not stated), the inhibition entry is “Active”.

On to `C#CCCOC(=O)/C=C/c1ccc(OC(C)=O)c(OC(C)=O)c1`, for which the inhibition entry was “Active”.
